Blank lines part the entries; values can stand above or below the molecule they belong to. The source made the active and inactive calls. No cut-off for these calls is given here.
How the values were obtained:
Cryptococcus neoformans = assay: Antimicrobial activity against Cryptococcus neoformans ATCC 66031 assessed as inhibition of microbial growth by microbroth dilution assay; assay type: functional
Method in brief: (§1)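 Antifungal broth microdilution test against the yeast strain (C. albicans ATCC 10231 or C. neoformans ATCC 66031). Amphotericin B at 2 μg/mL served as the control antifungal. MIC values were taken from the broth panel.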

Candida albicans = assay: Antimicrobial activity against Candida albicans ATCC 10231 assessed as inhibition of microbial growth by microbroth dilution assay; assay type: functional; method in brief: as §1
Staphylococcus aureus = assay: Antimicrobial activity against methicillin-resistant Staphylococcus aureus ATCC 43300 assessed as inhibition of microbial growth by microbroth dilution assay; assay type: functional
Method in brief: (§2)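 Broth microdilution susceptibility test; the read-out is MIC. The reference antibiotic was tetracycline at 10 μg/mL for MRSA ATCC 43300 and penicillin G at 10 μg/mL for E. faecalis ATCC 51299.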

Enterococcus faecalis = assay: Antimicrobial activity against vancomycin-resistant Enterococcus faecalis ATCC 51299 assessed as inhibition of microbial growth by microbroth dilution assay; assay type: functional; method in brief: as §2
Bacillus subtilis = assay: Antimicrobial activity against Bacillus subtilis ATCC 6633 assessed as inhibition of microbial growth by microbroth dilution assay; assay type: functional
Method in brief: (§3)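 Broth microdilution susceptibility test against the listed ATCC bacterial strain. Tetracycline at 10 μg/mL served as the positive-control antibiotic. Growth inhibition was read in broth, with MIC values reported.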

Escherichia coli = assay: Antimicrobial activity against Escherichia coli ATCC 25922 assessed as inhibition of microbial growth by microbroth dilution assay; assay type: functional; method in brief: as §3
Acinetobacter baumannii = assay: Antimicrobial activity against Acinetobacter baumannii ATCC 19606 assessed as inhibition of microbial growth by microbroth dilution assay; assay type: functional; method in brief: as §3
Pseudomonas aeruginosa = assay: Antimicrobial activity against Pseudomonas aeruginosa ATCC 27853 assessed as inhibition of microbial growth by microbroth dilution assay; assay type: functional
Method in brief: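 Broth microdilution susceptibility test against P. aeruginosa ATCC 27853. Tetracycline at 50 μg/mL served as the positive-control antibiotic. Growth inhibition was read in broth, with MIC values reported.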

Klebsiella pneumoniae = assay: Antimicrobial activity against Klebsiella pneumoniae ATCC 13883 assessed as inhibition of microbial growth by microbroth dilution assay; assay type: functional; method in brief: as §3
Plasmodium falciparum = assay: Antiplasmodial activity against Plasmodium falciparum NF54 assessed as inhibition of microbial growth at 10 ug/ml by [3H]hypoxanthine incorporation assay; assay type: functional, organism-based
Method in brief: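 In vitro screen against the drug-sensitive P. falciparum NF54 strain using a modified [3H]hypoxanthine incorporation assay. Chloroquine and artesunate were run as positive controls.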

Compound: Cc1c(O)cc(O)c2c1C[C@@H](CCCCCCC(=O)O)OC2=O
MIC (Cryptococcus neoformans): > 100 µg/mL
MIC (Candida albicans): > 100 µg/mL
MIC (Staphylococcus aureus): > 100 µg/mL
MIC (Enterococcus faecalis): > 100 µg/mL
MIC (Bacillus subtilis): > 100 µg/mL
MIC (Escherichia coli): > 100 µg/mL
MIC (Acinetobacter baumannii): > 100 µg/mL
MIC (Pseudomonas aeruginosa): > 100 µg/mL
MIC (Klebsiella pneumoniae): > 100 µg/mL

MIC (Cryptococcus neoformans): 40 µg/mL
MIC (Candida albicans): > 100 µg/mL
Compound: CCCCCCC[C@@H]1Cc2c(C)c(O)cc(O)c2C(=O)O1
growth inhibition (GI) (Plasmodium falciparum): inactive

Compound: Cc1c(O)cc(O)c2c1C[C@@H](CCCCCCCO)OC2=O
MIC (Cryptococcus neoformans): > 100 µg/mL
MIC (Candida albicans): > 100 µg/mL
MIC (Staphylococcus aureus): > 100 µg/mL
MIC (Enterococcus faecalis): > 100 µg/mL
MIC (Bacillus subtilis): > 100 µg/mL
MIC (Escherichia coli): > 100 µg/mL
MIC (Acinetobacter baumannii): > 100 µg/mL
MIC (Pseudomonas aeruginosa): > 100 µg/mL
MIC (Klebsiella pneumoniae): > 100 µg/mL

Compound: C[C@@H]1[C@H](O)[C@@H](C)/C=C/C=C/C=C/C=C/C=C/C=C/C=C/[C@H](O[C@@H]2O[C@H](C)[C@@H](O)[C@H](N)[C@@H]2O)C[C@@H]2O[C@](O)(C[C@@H](O)C[C@@H](O)[C@H](O)CC[C@@H](O)C[C@@H](O)CC(=O)O[C@H]1C)C[C@H](O)[C@H]2C(=O)O [AMPHOTERICIN B]
MIC (Cryptococcus neoformans): 0.2 µg/mL
MIC (Candida albicans): 0.2 µg/mL

MIC (Cryptococcus neoformans): 35 µg/mL
MIC (Candida albicans): > 100 µg/mL
Compound: CCCCCCC[C@@H]1Cc2c(C)c(O)c(C(=O)O)c(O)c2CO1
growth inhibition (GI) (Plasmodium falciparum): inactive

Compound: O=C(O)CCCCCC[C@@H]1Cc2cc(O)cc(O)c2C(=O)O1
MIC (Cryptococcus neoformans): > 100 µg/mL
MIC (Candida albicans): > 100 µg/mL
MIC (Staphylococcus aureus): > 100 µg/mL
MIC (Enterococcus faecalis): > 100 µg/mL
MIC (Bacillus subtilis): > 100 µg/mL
MIC (Escherichia coli): > 100 µg/mL
MIC (Acinetobacter baumannii): > 100 µg/mL
MIC (Pseudomonas aeruginosa): > 100 µg/mL
MIC (Klebsiella pneumoniae): > 100 µg/mL

Compound: O=C1CC[C@H](O)c2cccc(O)c21
MIC (Cryptococcus neoformans): 30 µg/mL
MIC (Candida albicans): 40 µg/mL
growth inhibition (GI) (Staphylococcus aureus): inactive
growth inhibition (GI) (Enterococcus faecalis): inactive
growth inhibition (GI) (Bacillus subtilis): inactive
growth inhibition (GI) (Escherichia coli): inactive
growth inhibition (GI) (Acinetobacter baumannii): inactive
growth inhibition (GI) (Pseudomonas aeruginosa): inactive
growth inhibition (GI) (Klebsiella pneumoniae): inactive

Compound: CCCCCCC[C@@H]1Cc2c(C)c(O)cc(O)c2CO1
MIC (Cryptococcus neoformans): > 100 µg/mL
MIC (Candida albicans): > 100 µg/mL
MIC (Staphylococcus aureus): > 100 µg/mL
MIC (Enterococcus faecalis): > 100 µg/mL
MIC (Bacillus subtilis): > 100 µg/mL
MIC (Escherichia coli): > 100 µg/mL
MIC (Acinetobacter baumannii): > 100 µg/mL
MIC (Pseudomonas aeruginosa): > 100 µg/mL
MIC (Klebsiella pneumoniae): > 100 µg/mL

Compound: Cc1c(O)cc(O)c2c1C[C@@H](CCCCCC(C)O)OC2=O (some centres not stated)
MIC (Cryptococcus neoformans): > 100 µg/mL
MIC (Candida albicans): > 100 µg/mL
MIC (Staphylococcus aureus): > 100 µg/mL
MIC (Enterococcus faecalis): > 100 µg/mL
MIC (Bacillus subtilis): > 100 µg/mL
MIC (Escherichia coli): > 100 µg/mL
MIC (Acinetobacter baumannii): > 100 µg/mL
MIC (Pseudomonas aeruginosa): > 100 µg/mL
MIC (Klebsiella pneumoniae): > 100 µg/mL

Compound: CC(=O)CCCCC[C@@H]1Cc2c(C)c(O)cc(O)c2C(=O)O1
MIC (Cryptococcus neoformans): > 100 µg/mL
MIC (Candida albicans): > 100 µg/mL
growth inhibition (GI) (Plasmodium falciparum): inactive
MIC (Staphylococcus aureus): > 100 µg/mL
MIC (Enterococcus faecalis): > 100 µg/mL
MIC (Bacillus subtilis): > 100 µg/mL
MIC (Escherichia coli): > 100 µg/mL
MIC (Acinetobacter baumannii): > 100 µg/mL
MIC (Pseudomonas aeruginosa): > 100 µg/mL
MIC (Klebsiella pneumoniae): > 100 µg/mL
